ChEMBL document CHEMBL1138266, “Design, synthesis, and biological evaluation of a 1alpha,25-dihydroxy-19-norvitamin D3 analogue with a frozen A-ring conformation” (J Med Chem, 2007)
Activity calls are given as the source filed them. No cut-off for these calls is given here.

Columns and labels:
Vitamin D3 receptor [1] = target: T1, Vitamin D3 receptor (Rattus norvegicus, UniProt P13053); experiment: Displacement of 1-alpha,25-dihydroxyvitamin from rat recombinant VDR
T1 sequence (P13053 whole entry): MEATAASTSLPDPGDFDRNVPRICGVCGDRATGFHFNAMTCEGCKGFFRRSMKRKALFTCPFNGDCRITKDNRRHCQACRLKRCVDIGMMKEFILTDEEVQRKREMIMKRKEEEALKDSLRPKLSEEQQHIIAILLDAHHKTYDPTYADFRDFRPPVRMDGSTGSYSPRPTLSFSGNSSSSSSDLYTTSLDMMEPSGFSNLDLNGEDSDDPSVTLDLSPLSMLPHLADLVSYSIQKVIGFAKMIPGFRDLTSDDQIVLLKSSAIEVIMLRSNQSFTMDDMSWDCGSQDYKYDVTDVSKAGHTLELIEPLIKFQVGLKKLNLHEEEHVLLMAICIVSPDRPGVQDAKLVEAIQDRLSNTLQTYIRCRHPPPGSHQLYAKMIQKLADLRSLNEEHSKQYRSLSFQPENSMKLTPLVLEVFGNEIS
Method in brief: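 Competitive binding against radiolabeled 1α,25-(OH)2D3 at 1 nM. Run in duplicate on two separate occasions.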

HL-60 [2] = experiment: Induction of differention of human HL60 cells into monocytes by NBT reduction assay; format: functional, cell-based
HL-60 [3] = experiment: Ratio of ED50 for drug to 1-alpha,25-dihydroxyvitamin for HL60 cells differentiation by NBT reduction assay; format: functional, Homo sapiens
Method in brief: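 Human HL-60 promyelocytes induced toward monocytic differentiation; maturation scored as percentage of cells reducing nitro blue tetrazolium. […] Experiment repeated in duplicate two times.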

Vitamin D3 receptor [4] = target: T1, Vitamin D3 receptor; experiment: (§1) Activity at VDR in rat osteosarcoma cells assessed as 24-hydroxylase transcription by reporter gene assay; format: cell-based
Method in brief: (§2)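 Rat osteosarcoma cells stably carrying a 24-hydroxylase gene reporter plasmid, read as luciferase activity.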

Mus musculus [5] = experiment: Increase in serum calcium in vitamin D deficient CD1 mouse at 5.4 […], ip after 24 hrs; format: functional, organism-based
Method in brief: (§3)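 Female CD-1 mice, 6 weeks old on arrival, were fed a purified vitamin D-deficient diet for 17 weeks (n=3/group). They got a single intraperitoneal injection in 95:5 propylene glycol/ethanol vehicle. Blood was drawn predose and at multiple later times. Serum was diluted in 0.1% lanthanum chloride and calcium read by atomic absorption, reported as change from baseline.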

Mus musculus [6] = experiment: Increase in serum calcium in vitamin D deficient CD1 mouse at 181.5 […], ip after 24 hrs; format: functional, organism-based; method in brief: as §3
[7] = target: T2, Vitamin D3 receptor (Rattus norvegicus) (UniProt P13053); experiment: as §1; format: cell-based; method in brief: as §2
T2 sequence (whole entry): T1 sequence (P13053 whole entry)

Mus musculus [8] = experiment: Increase in serum calcium in vitamin D sufficient CD1 mouse at 50 ug/kg, ip; format: functional, organism-based
Method in brief: (§4)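 Female CD-1 mice, 6-7 weeks old, were group-housed on a purified diet with 0.47% calcium and acclimated 5-7 days. Each got a single dose (n=5-6/group). Serum calcium was measured by atomic absorption after 0.1% lanthanum chloride dilution. Analysis was one-way ANOVA with pairwise comparisons.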

Mus musculus [9] = experiment: Increase in serum calcium in vitamin D sufficient CD1 mouse at 150 ug/kg, ip; format: functional, organism-based; method in brief: as §4
Mus musculus [10] = experiment: Increase in serum calcium in vitamin D sufficient CD1 mouse at 33.3 ug/kg, ip; format: functional, organism-based; method in brief: as §4
Mus musculus [11] = experiment: Increase in serum calcium in vitamin D sufficient CD1 mouse at 33.3 ug/kg, po; format: functional, organism-based; method in brief: as §4
Mus musculus [12] = experiment: Increase in serum calcium in vitamin D sufficient CD1 mouse at 150 ug/kg, po; format: functional, organism-based; method in brief: as §4

Ki (Vitamin D3 receptor [1]) [nM]	EC50 (HL-60 [2]) [nM]	EC50 (Vitamin D3 receptor [4]) [nM]	Activity [7]	SMILES	Ratio ED50 (HL-60 [3])	Activity (Mus musculus [5])	Activity (Mus musculus [6])	Activity (Mus musculus [8])	Activity (Mus musculus [9])	Activity (Mus musculus [10])	Activity (Mus musculus [11])	Activity (Mus musculus [12])
30	100	100		C[C@H](CCCC(C)(C)O)C1CC[C@H]2/C(=C/C=C3/C[C@@H](O)C4=CCCO[C@@H]4C3)CCC[C@]12C (some centres not stated)	>100							
				C=C1/C(=C\C=C2/CCC[C@]3(C)[C@@H]([C@H](C)CCCC(C)(C)O)CC[C@@H]23)C[C@@H](O)C[C@@H]1O		Active	Active					
10000	1000		inactive	C[C@H](CCCC(C)(C)O)C1CC[C@H]2/C(=C/C=C3\C[C@@H](O)C4=CCCO[C@@H]4C3)CCC[C@]12C (some centres not stated)	>1000	Active	Active	Active	Active	Active	Active	Active
